Assay results pooled from the literature.
Compare with care: the assays were run in different laboratories.
Effect on: metabolic stability
Species: human
Medium: liver microsomes

| SMILES | concentration | time | pH | compound remaining |
| --- | --- | --- | --- | --- |
| CC(C)NCC(O)COc1cccc2ccccc12 (centres unmarked) | 1 µM | 30 min |  | 63% |
| Nc1nc(-c2cccc(NC(=O)Nc3cccc(-c4c[nH]c(N)n4)c3)c2)c[nH]1 | 5 µM | 1 h | pH 7.4 | > 80% |
| O=C(CCCO)N1N=C(c2c(-c3ccc(Cl)cc3)c3ccccc3[nH]c2=O)CC1c1ccc(Cl)cc1 (centres unmarked) | 1 µM | 20 min | pH 7.4 | 31% |
| Nc1nc(-c2ccc(NC(=O)Nc3cccc(-c4c[nH]c(N)n4)c3F)cc2F)c[nH]1 | 5 µM | 1 h | pH 7.4 | > 80% |
| CS(=O)(=O)c1ccc(-c2cnc(N)c(-c3ccc(C(F)(F)F)nc3)c2)cc1 | 1 µM | 30 min |  | 92% |
| Cc1cn(-c2ccc(-c3csc(Nc4c5c(nn4C)CCCC5)n3)cc2)cn1 | 1 µM | 30 min |  | 55% |
| CC[C@H](NC(=O)[C@H](CS(=O)(=O)CC1CC1)N[C@@H](c1ccc(F)cc1)C(F)(F)F)C(=O)C(=O)NC1CC1 |  | 1 h |  | 93% |
| O=C(Nc1ccc(S(=O)(=O)N2CCC(Cl)CC2)cc1)c1ccc([N+](=O)[O-])o1 | 1 µM | 1 h | pH 7.4 | 0.49% |
